From ChEMBL document CHEMBL1122347, “synthesis and antihypertensive activity of 2-sulfonamido- and 2-sulfamido-1,3,4,6,7,11b alpha-hexahydro-2H-benzo[a]quinolizines” (1983)
“And” between values parts separate entries of the source, which are not always exact repeats. Identical values can stand only once. The source made the active and inactive calls. The rule behind the calls is not given here.

Legend:
Rattus norvegicus [1] = assay: Antihypertensive activity in DOCA/saline rat dosed at 50 mg/kg, administered perorally expressed as percent fall in blood pressure after 6 h; NS is not significant; format: functional, organism-based; design: dose 50 mg/kg
Procedure, shortened: (§1)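 Hypertensive rats were kept only if systolic pressure was at least 155 mmHg, in groups of four. They were dosed orally in 0.5% (hydroxypropyl)methylcellulose/0.9% saline vehicle (10 mL/kg), with a vehicle-alone control. Systolic pressure was measured by tail-cuff with a pneumatic pulse transducer in 37 °C housing before dosing and at 2, 6 and 24 h. Heart rate was taken from pulse traces. Means ± SE; ANOVA against control, p > 0.05 nonsignificant.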

Rattus norvegicus [2] = assay: Antihypertensive activity in DOCA/saline rat dosed at 50 mg/kg, administered perorally expressed as percent rise in heart rate after 2 h; format: functional; settings: route oral; procedure, shortened: as §1
Rattus norvegicus [3] = assay: Antihypertensive activity in DOCA/saline rat dosed at 50 mg/kg, administered perorally expressed as percent rise in heart rate after 6 h; NS is not significant; format: functional, organism-based; design: dose 50 mg/kg; procedure, shortened: as §1
Rattus norvegicus [4] = assay: Antihypertensive activity in DOCA/saline rat dosed at 50 mg/kg, administered perorally expressed as percent fall in blood pressure after 2 h; NS is not significant; format: functional, organism-based; design: dose 50 mg/kg; procedure, shortened: as §1
Rattus norvegicus [5] = assay: Antihypertensive activity in DOCA/saline rat dosed at 50 mg/kg, administered perorally expressed as percent fall in blood pressure after 6 h; format: functional; settings: route oral; procedure, shortened: as §1
Rattus norvegicus [6] = assay: Antihypertensive activity in DOCA/saline rat dosed at 50 mg/kg, administered perorally expressed as percent fall in blood pressure after 2 h; format: functional; settings: route oral; procedure, shortened: as §1
Rattus norvegicus [7] = assay: Antihypertensive activity in DOCA/saline rat dosed at 25 mg/kg, administered perorally expressed as percent rise in heart rate after 6 h; NS is not significant; format: functional, organism-based; design: dose 25 mg/kg; procedure, shortened: as §1
Rattus norvegicus [8] = assay: Antihypertensive activity in DOCA/saline rat dosed at 50 mg/kg, administered perorally expressed as percent rise in heart rate after 6 h; format: functional; settings: route oral; procedure, shortened: as §1
Rattus norvegicus [9] = assay: Antihypertensive activity in DOCA/saline rat dosed at 50 mg/kg, po administered perorally expressed as percent rise in heart rate after 2 h; format: functional; procedure, shortened: as §1
Rattus norvegicus [10] = assay: Antihypertensive activity in DOCA/saline rat dosed at 25 mg/kg, administered perorally expressed as percent fall in blood pressure after 2 h; NS is not significant; format: functional, organism-based; design: dose 25 mg/kg; procedure, shortened: as §1
Rattus norvegicus [11] = assay: Antihypertensive activity in DOCA/saline rat dosed at 25 mg/kg, administered perorally expressed as percent fall in blood pressure after 6 h; NS is not significant; format: functional, organism-based; design: dose 25 mg/kg; procedure, shortened: as §1
Rattus norvegicus [12] = assay: Antihypertensive activity in DOCA/saline rat dosed at 25 mg/kg, administered perorally expressed as percent rise in heart rate after 2 h; NS is not significant; format: functional, organism-based; design: dose 25 mg/kg; procedure, shortened: as §1
Rattus norvegicus [13] = assay: (§2) Antihypertensive activity in DOCA/saline rat dosed at 50 mg/kg, administered perorally expressed as percent rise in heart rate after 2 h; NS is not significant; format: functional, organism-based; design: dose 50 mg/kg; procedure, shortened: as §1
Rattus norvegicus [14] = organism: Rattus norvegicus; settings: 2 mg/kg
Rattus norvegicus [15] = organism: Rattus norvegicus; settings: Heart, 2 mg/kg
Rattus norvegicus [16] = assay: Antihypertensive activity in DOCA/saline rat dosed at 50 mg/kg, po expressed as percent rise in heart rate after 2 h; format: functional; procedure, shortened: as §1
Rattus norvegicus [17] = assay: Antihypertensive activity in DOCA/saline rat dosed at 50 mg/kg, po expressed as percent fall in blood pressure after 6 h; NS is not significant; format: functional, organism-based; design: dose 50 mg/kg; procedure, shortened: as §1
Rattus norvegicus [18] = assay: Antihypertensive activity in DOCA/saline rat dosed at 50 mg/kg, po expressed as percent rise in heart rate after 6 h; NS is not significant; format: functional, organism-based; design: dose 50 mg/kg; procedure, shortened: as §1
Rattus norvegicus [19] = assay: Antihypertensive activity in DOCA/saline rat dosed at 50 mg/kg, po expressed as percent fall in blood pressure after 2 h; format: functional; procedure, shortened: as §1
Rattus norvegicus [20] = assay: Antihypertensive activity in DOCA/saline rat dosed at 25 mg/kg, administered perorally expressed as percent fall in blood pressure after 6 h; format: functional; settings: route oral; procedure, shortened: as §1
Rattus norvegicus [21] = assay: Antihypertensive activity in DOCA/saline rat dosed at 25 mg/kg, administered perorally expressed as percent fall in blood pressure after 2 h; format: functional; settings: route oral; procedure, shortened: as §1
Rattus norvegicus [22] = assay: Antihypertensive activity in DOCA/saline rat dosed at 10mg/kg, administered perorally expressed as percent rise in heart rate after 2 h; format: functional; procedure, shortened: as §1
Rattus norvegicus [23] = assay: Antihypertensive activity in DOCA/saline rat dosed at 10 mg/kg, administered perorally expressed as percent rise in heart rate after 6 h; NS is not significant; format: functional, organism-based; design: dose 10 mg/kg; procedure, shortened: as §1
Rattus norvegicus [24] = assay: Antihypertensive activity in DOCA/saline rat dosed at 10 mg/kg, administered perorally expressed as percent fall in blood pressure after 6 h; NS is not significant; format: functional, organism-based; design: dose 10 mg/kg; procedure, shortened: as §1
Rattus norvegicus [25] = assay: Antihypertensive activity in DOCA/saline rat dosed at 50 mg/kg, administered perorally expressed as percent rise in heart rate after 2 h; NS is not significant,; format: functional, organism-based; design: dose 50 mg/kg; procedure, shortened: as §1
Rattus norvegicus [26] = assay: Antihypertensive activity in DOCA/saline rat dosed at 10 mg/kg, administered perorally expressed as percent fall in blood pressure after 2 h; format: functional; settings: route oral; procedure, shortened: as §1
Rattus norvegicus [27] = assay: Antihypertensive activity in DOCA/saline rat dosed at 25 mg/kg, po administered perorally expressed as percent rise in heart rate after 2 h; NS is not significant; format: functional, organism-based; design: dose 25 mg/kg; procedure, shortened: as §1
Rattus norvegicus [28] = assay: Antihypertensive activity in DOCA/saline rat dosed at 50 mg/kg administered perorally expressed as percent rise in heart rate after 2 h; NS is not significant; format: functional, organism-based; design: dose 50 mg/kg; procedure, shortened: as §1
Rattus norvegicus [29] = assay: Antihypertensive activity in DOCA/saline rat dosed at 50 mg/kg, administered perorally expressed as percent rise in heart rate after 6 h; NS is not significant,; format: functional, organism-based; design: dose 50 mg/kg; procedure, shortened: as §1
Rattus norvegicus [30] = assay: Antihypertensive activity in DOCA/saline rat dosed at 25 mg/kg, po administered perorally expressed as percent rise in heart rate after 6 h; NS is not significant; format: functional, organism-based; design: dose 25 mg/kg; procedure, shortened: as §1
Rattus norvegicus [31] = assay: as §2; format: functional, organism-based; design: dose 50 mg/kg; procedure, shortened: as §1; remark: listed apart in the source
Rattus norvegicus [32] = assay: Antihypertensive activity in DOCA/saline rat dosed at 10 mg/kg, administered perorally expressed as percent fall in blood pressure after 2 h; NS is not significant; format: functional, organism-based; design: dose 10 mg/kg; procedure, shortened: as §1
Rattus norvegicus [33] = assay: Antihypertensive activity in DOCA/saline rat dosed at 10mg/kg, administered perorally expressed as percent fall in blood pressure after 6 h; NS is not significant; format: functional, organism-based; procedure, shortened: as §1

Compound | Decrease in blood pressure (Rattus norvegicus [1]) | Rise HR (Rattus norvegicus [3]) | Decrease in blood pressure (Rattus norvegicus [4]) | Decrease in blood pressure (Rattus norvegicus [5]) | Decrease in blood pressure (Rattus norvegicus [6]) | Rise HR (Rattus norvegicus [13]) | also measured
Cl.O=S(=O)(N[C@@H]1CCN2CCc3ccccc3[C@@H]2C1)N1CCCC1 | inactive | inactive | inactive | – | – | – | Rise HR (Rattus norvegicus [2]): 22%
CNS(=O)(=O)N[C@@H]1CCN2CCc3ccccc3[C@@H]2C1.Cl | – | inactive | – | 18% | 35% | – | Rise HR (Rattus norvegicus [2]): 23%
CCCS(=O)(=O)N(C)[C@@H]1CCN2CCc3ccccc3[C@@H]2C1.Cl | inactive | – | – | – | 38% | – | Rise HR (Rattus norvegicus [7]): inactive; Rise HR (Rattus norvegicus [8]): 21%; Rise HR (Rattus norvegicus [9]): 15%; Decrease in blood pressure (Rattus norvegicus [10]): inactive; Decrease in blood pressure (Rattus norvegicus [11]): inactive; Rise HR (Rattus norvegicus [12]): inactive
COc1cc2c(cc1OC)[C@@H]1C[C@H](NS(N)(=O)=O)CCN1CC2.Cl | inactive | inactive | – | – | 22% | inactive | –
CCCS(=O)(=O)N[C@@H]1CCN2CCc3ccccc3[C@@H]2C1.Cl | – | inactive | – | 46% | 28% | – | Rise HR (Rattus norvegicus [2]): 14%
CS(=O)(=O)N[C@@H]1CCN2CCc3ccc(Cl)cc3[C@@H]2C1 | inactive | inactive | inactive | – | – | inactive | –
O=S(=O)(Nc1ccccc1)N[C@@H]1CCN2CCc3ccccc3[C@@H]2C1 | inactive | inactive | inactive | – | – | inactive | –
NNc1nncc2ccccc12 | – | – | – | – | – | – | Decrease in blood pressure (Rattus norvegicus [14]): inactive; Rise HR (Rattus norvegicus [15]): inactive
Cc1ccc(N(CC2=NCCN2)c2cccc(O)c2)cc1 [PHENTOLAMINE] | – | – | – | – | – | – | Rise HR (Rattus norvegicus [16]): 23%; Decrease in blood pressure (Rattus norvegicus [17]): inactive; Rise HR (Rattus norvegicus [18]): inactive; Decrease in blood pressure (Rattus norvegicus [19]): 36%
CCS(=O)(=O)N[C@H]1CCN2CCc3ccccc3[C@@H]2C1 | inactive | inactive | inactive | – | – | inactive | –
COc1cc2c(cc1OC)[C@@H]1C[C@H](NS(C)(=O)=O)CCN1CC2.Cl | – | inactive | – | 35% | 44% | – | Rise HR (Rattus norvegicus [2]): 16%
CN(C)S(=O)(=O)N[C@@H]1CCN2CCc3ccccc3[C@@H]2C1.Cl | – | inactive | – | 31% | 45% | inactive | –
CCN(CC)S(=O)(=O)N[C@@H]1CCN2CCc3ccccc3[C@@H]2C1.Cl | inactive | inactive | – | – | 29% | inactive | –
CS(=O)(=O)N[C@@H]1CCN2CCc3ccccc3[C@@H]2C1.Cl | – | – | – | 68% | 53% | – | Decrease in blood pressure (Rattus norvegicus [20]): 50%; Rise HR (Rattus norvegicus [7]): inactive; Decrease in blood pressure (Rattus norvegicus [21]): 50%; Rise HR (Rattus norvegicus [22]): 39%; Increase in heart rate (Rattus norvegicus [3]): inactive; Rise HR (Rattus norvegicus [23]): inactive; Decrease in blood pressure (Rattus norvegicus [24]): inactive; Increase in heart rate (Rattus norvegicus [25]): Not significant; Decrease in blood pressure (Rattus norvegicus [26]): 28%; Rise HR (Rattus norvegicus [27]): inactive
CN([C@@H]1CCN2CCc3ccccc3[C@@H]2C1)S(C)(=O)=O | inactive | inactive | inactive | – | – | inactive | –
CS(=O)(=O)N[C@H]1CCN2CCc3ccccc3[C@@H]2C1 | inactive | – | inactive | – | – | – | Rise HR (Rattus norvegicus [28]): inactive; Rise HR (Rattus norvegicus [29]): inactive
Cl.O=S(=O)(N[C@H]1CCN2CCc3ccccc3[C@@H]2C1)c1ccccc1 | – | inactive | inactive | 18% | – | inactive | –
CCS(=O)(=O)N(C)[C@@H]1CCN2CCc3ccccc3[C@@H]2C1.Cl | – | – | – | – | – | – | Rise HR (Rattus norvegicus [7]): inactive; Decrease in blood pressure (Rattus norvegicus [21]): 36%; Decrease in blood pressure (Rattus norvegicus [11]): inactive; Rise HR (Rattus norvegicus [12]): inactive
O=S(=O)(N[C@@H]1CCN2CCc3ccccc3[C@@H]2C1)c1ccccc1 | inactive | inactive | inactive | – | – | inactive | –
CCS(=O)(=O)N[C@@H]1CCN2CCc3ccccc3[C@@H]2C1.Cl | – | – | – | 43% | – | inactive | Rise HR (Rattus norvegicus [8]): 22%; Decrease in blood pressure (Rattus norvegicus [21]): 42%; Rise HR (Rattus norvegicus [30]): inactive; Rise HR (Rattus norvegicus [29]): inactive; Rise HR (Rattus norvegicus [31]): inactive; Decrease in blood pressure (Rattus norvegicus [11]): inactive; Rise HR (Rattus norvegicus [12]): inactive; Decrease in blood pressure (Rattus norvegicus [6]; 50 mg/kg): 56% and 37%
Cl.NS(=O)(=O)N[C@@H]1CCN2CCc3ccccc3[C@@H]2C1 | – | inactive | – | 50% | 48% | – | Rise HR (Rattus norvegicus [2]): 24%; Rise HR (Rattus norvegicus [22]): 24%; Decrease in blood pressure (Rattus norvegicus [32]): inactive; Decrease in blood pressure (Rattus norvegicus [33]): inactive; Rise HR (Rattus norvegicus [23]): inactive
